Hits are enriched below; roughly 3.5% of the tested compounds scored in any of these assays.
RGS4 block: human RGS4 inhibition. hit rate 0.45% among 310,000. HEK293 M3R/RGS4 inducible, Fluo-4 calcium flux; stronger effect = higher value; triggered by carbachol at its EC20. B-score at 10 µM. P49798;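 active = B-score, a plate-corrected calcium signal, over three deviations above library mean, with baseline fluorescence within five deviations of library mean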;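 also: RGS4 expression induced by doxycycline in cells with stable M3 receptor; B-score is computed from the integrated fluorescence ratio over baseline after carbachol; higher B-score means a larger calcium signal and so more RGS4 inhibition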
Target sequence (P49798 whole entry, looked up): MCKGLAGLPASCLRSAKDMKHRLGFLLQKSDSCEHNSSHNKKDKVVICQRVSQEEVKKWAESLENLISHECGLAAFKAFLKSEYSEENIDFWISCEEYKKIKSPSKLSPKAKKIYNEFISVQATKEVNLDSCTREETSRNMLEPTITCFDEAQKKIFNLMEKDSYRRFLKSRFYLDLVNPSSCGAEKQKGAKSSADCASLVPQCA
MrgX1 PAM: allosterically activates human MrgX1 receptor signaling. hit rate 0.63% among 310,000. B-score at 10 µM. Q96LB2. MrgX1-HEK293, Fluo-4 calcium flux, FDSS; stronger effect = higher value;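 active = plate-corrected calcium response at least 3 library SD above typical, normal starting fluorescence, not activating the receptor alone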;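 also: compound read alongside a low EC10 to EC30 dose of BAM8-22 agonist; peak minus trough fluorescence over baseline measured at the second addition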
Target sequence (Q96LB2 whole entry, looked up): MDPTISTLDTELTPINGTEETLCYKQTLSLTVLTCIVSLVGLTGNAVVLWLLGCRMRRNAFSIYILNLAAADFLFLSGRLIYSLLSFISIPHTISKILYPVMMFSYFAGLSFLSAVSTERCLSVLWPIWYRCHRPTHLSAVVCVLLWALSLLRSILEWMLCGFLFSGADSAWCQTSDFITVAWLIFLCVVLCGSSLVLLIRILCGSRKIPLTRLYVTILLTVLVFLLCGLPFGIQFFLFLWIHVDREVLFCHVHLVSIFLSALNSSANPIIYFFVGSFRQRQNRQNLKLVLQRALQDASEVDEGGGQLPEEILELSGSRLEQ
MrgX1 antag: antagonists of human MrgX1 receptor | Q96LB2 | MRGX1-HEK293 calcium flux, Fluo-4, BAM8-22 antagonism; stronger effect = lower value | B-score at 10 µM | hit rate 1.3% among 310,000;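 active = calcium-response B-score plate-corrected more than 3 library SD below zero, starting fluorescence within 5 deviations, no agonist response on first addition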;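 also: peak minus trough fluorescence over baseline after final BAM8-22 challenge near maximal dose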
MrgX1 ag: human MrgX1 receptor agonism, primary screen. Q96LB2. MrgX1-HEK293 cells, Fluo-4 calcium fluorescence, agonist mode; stronger effect = higher value. B-score at 10 µM. hit rate 0.44% among 310,000;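 active = calcium response B-score plate-corrected fluorescence ratio at least 3 library SD, with starting fluorescence B-score inside 5 SD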
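Material: MrgX1-expressing HEK293 cells; input: 15,000 cells per well; doses: test compound given as first of three sequential additions; schedule: overnight plating before 1 h dye loading; technique: Fluo-4 NW calcium-flux fluorescence, kinetic read; evaluation: baseline-normalised fluorescence change ratio, B-scored; control set: plate-wise positive and negative controls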
RGS4 pot: potentiators or activators of RGS4; AID 463111; B-score at 10 µM; hit rate 0.92% among 310,000; HEK293 M3R/inducible RGS4, carbachol calcium flux Fluo4; stronger effect = lower value;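 active = B-score of the integrated calcium signal more than 4 SD below the library mean, with starting fluorescence not abnormally high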;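 also: negative B-score means reduced calcium response which marks RGS4 activation or potentiation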
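Test system: HEK293 cells with stable M3R and inducible RGS4; also added: carbachol at ECmax as muscarinic agonist stimulus; schedule: dye loading 30 min 37 °C, buffer rest 30 min RT; technique: kinetic calcium fluorescence imaging with Fluo4-AM dye, 2 µM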
RGS4 block valid: validation of RGS4 inhibitors; shares compounds with RGS4 block; hit rate 65% among 1,700; calcium response, % at 10 µM; HEK293 M3R/RGS4, carbachol calcium Fluo-4 fluorescence; carbachol added at its EC20; 0 = buffer wells, 100 = carbachol control; AID 492999;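 active = duplicate-averaged calcium response above the buffer-only control mean plus 5 SD of those controls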;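 also: integrated fluorescence ratio F max minus min over baseline F0; higher response in RGS4-induced cells means RGS4 inhibition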
RGS4 uninduced: checks RGS4 inhibitor effects in non-induced HEK293 M3R cells; shares compounds with RGS4 block; carbachol calcium Fluo-4; submaximal (EC20) carbachol stimulus; buffer wells 0%, carbachol control wells 100%; activity (percent), % at 10 µM; hit rate 20% among 1,900; AID 493000; call rule not given here;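 also: RGS4 induction absent so cells express M3R without RGS4; higher means more calcium signal and flags a non-specific hit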
RGS4 inh ctr2: second RGS4 inhibitor counter-screen in uninduced cells lacking carbachol | shares compounds with RGS4 block | HEK293 M3R/RGS4 non-induced, Fluo-4 calcium, no carbachol; normalised: buffer wells 0%, carbachol wells 100% | calcium response (agonist-mode artifact), % at 10 µM | hit rate 22% among 1,900 | AID 493001;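 active = duplicate-averaged calcium rise in uninduced cells above buffer wells' mean plus 5 SD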
Numbers without * were called inactive; i = inactive; . = no result shown.

SMILES	RGS4 block	MrgX1 PAM	MrgX1 antag	MrgX1 ag	RGS4 pot	RGS4 block valid	RGS4 uninduced	RGS4 inh ctr2
CC(C)(C)c1cc(N2CCOCC2)n2ncc(-c3ccccc3)c2n1	i	i	i	i	i	i	i	i
COc1ccc(N2CCN(C(=O)c3c(-c4c(F)cccc4Cl)noc3C)CC2)cc1	i	i	i	i	i	.	.	.
COc1ccc(-c2sc3ccccc3c2C#CCO)cc1	i	i	i	i	i	i	i	i
COc1ccccc1NC(=O)C1CCN(C(=O)NCc2ccccc2)CC1	i	i	i	i	i	.	.	.
CCCCOCCCNC(=O)N[C@H](C(=O)OC)C(C)CC (stereo partly drawn)	i	i	i	i	i	.	.	.
CC1=NN(c2ccc(F)cc2)C(=O)C1C(c1cccc(O)c1)c1c(C)[nH]n(-c2ccc(F)cc2)c1=O (stereo not drawn)	9.66*	i	i	i	i	13.0%*	i	i
OCCOCCn1c(C(CO)Nc2nc(-c3cccc(Br)c3)cs2)nc2ccccc21 (stereo not drawn)	i	i	i	i	i	.	i	7.5%*
CCn1c2ccccc2c2cc(C3C(C#N)=C(N)Oc4n[nH]c(COC)c43)ccc21 (stereo not drawn)	25.2*	i	i	i	i	39.0%*	33.5%*	i
Cc1c(/C=N/NC(=O)CNc2ccccc2)c2ccccn2c1C(=O)c1ccccc1	i	i	i	i	i	i	i	16.5%*
CCc1nnc(NS(=O)(=O)c2ccc(N=Cc3c(C)[nH]n(-c4ccc(Cl)cc4)c3=O)cc2)s1	i	i	i	i	i	.	i	i
CCOCCCNC(=O)c1cn(C)c2ccc(S(=O)(=O)N3CCCC3)cc2c1=O	i	i	i	i	i	.	.	.
Brc1cccc(CSc2nnc(-c3ccncc3)o2)c1	i	i	i	i	i	.	.	.
COc1ccc(S(=O)(=O)N(C)CC(=O)NCc2ccccn2)cc1	i	i	i	i	i	.	.	.
O=C(Nc1nc(-c2ccc(Cl)s2)cs1)c1ccco1	6.54*	i	i	i	i	13.5%*	i	i
O=C(Nc1ccccc1C(=O)N1CCCCC1)NC1CCCCC1	i	i	i	i	i	.	.	.
CCCCNC(=S)N(CCO)Cc1cc2cc3c(cc2[nH]c1=O)OCCO3	i	i	i	i	i	i	i	i
CCOc1c(Br)cc(/C=C2\N=C(C)OC2=O)cc1Br	4.74*	i	i	i	i	66.0%*	37.0%*	i
CCOC(=O)C1=C(C)NC(=S)NC1/C=C/c1ccccc1 (stereo not drawn)	i	i	i	i	i	.	.	.
Oc1[nH]c2ccc(Br)cc2c1N=NC(=S)Nc1ccc(F)cc1	7.28*	i	i	i	i	11.5%*	i	i
CCCn1c(C(CO)Nc2nc(-c3cccc(Br)c3)cs2)nc2ccccc21 (stereo not drawn)	10.5*	i	i	i	i	32.5%*	i	i
CC1CN(c2nn3c(=O)c4ccccc4nc3c3ccccc23)CC(C)O1 (stereo not drawn)	i	i	i	i	i	.	.	.
Cc1ccc(C)c(C(C)NC(=O)Cc2cccs2)c1 (stereo not drawn)	i	i	i	i	i	.	.	.
CCOC(=O)C1C(=O)NC(N2CCN(Cc3ccccc3)CC2)=NC1c1ccccc1 (stereo not drawn)	i	i	i	i	i	.	.	.
Cc1ccc(C2C(C#N)=C(N)Oc3cc(C)oc(=O)c32)o1 (stereo not drawn)	7.26*	i	i	i	i	21.5%*	i	i
O=C(COC(=O)[C@@H]1CCCN1S(=O)(=O)c1ccc(Cl)cc1)NC12CC3CC(CC(C3)C1)C2	i	i	i	i	i	.	.	.
SMILES	RGS4 block	MrgX1 PAM	MrgX1 antag	MrgX1 ag	RGS4 pot	RGS4 block valid	RGS4 uninduced	RGS4 inh ctr2
O=C(CC1C(=O)NCCN1C(=O)Nc1ccc(C(F)(F)F)cc1)Nc1ccc(F)cc1 (stereo not drawn)	24*	i	i	i	i	43.0%*	i	8.0%*
Cc1cc(=O)oc2c3c(cc(OCC(=O)N[C@@H](C)C(=O)O)c12)OC(C)(C)CC3	i	i	i	i	i	.	i	i
O=C(CSc1nnnn1-c1cccc(Cl)c1)Nc1ccc2c(c1)CCC2	i	i	i	i	i	.	.	.
CCOc1ccc(/C=N/NC(=O)c2nnn(-c3nonc3N)c2-c2ccc(OCC)cc2)cc1	i	i	i	i	i	i	i	i
CC(C)(C)c1cc(-n2ccnc2)n2ncc(-c3ccc(Cl)cc3)c2n1	4.7*	i	i	i	i	14.5%*	i	i
CC1(C)CC(=O)C2=C(C1)OC1=C(C(=O)CC(C)(C)C1)C2c1cc([N+](=O)[O-])cc([N+](=O)[O-])c1O	i	i	i	i	i	.	.	.
Cc1cc(C)c2[nH]c(=O)c(C(c3nnnn3C(C)(C)C)N(Cc3ccco3)CC3CCCO3)cc2c1 (stereo not drawn)	i	i	i	i	i	i	i	i
O=Cc1cccc(OC(=O)Nc2ccccc2)c1	i	i	i	i	i	.	.	.
C=CCSc1nc2ccccc2n1C(=O)/C=C/c1ccc(OC)c(OC)c1	i	i	i	i	i	.	i	12.5%*
CC(C)CC(=O)/C(=C\c1ccc(Cl)cc1Cl)n1cncn1	6.84*	.	.	.	i	16.5%*	i	20.0%*
CC(NCCCOc1cccc2ccccc12)c1ccccc1 (stereo not drawn)	i	i	i	i	i	.	.	.
S=C(Nc1ccccc1Cl)Nc1ccc(Cl)cc1Cl	i	i	i	i	i	.	.	.

Assay outcomes deposited in PubChem by Johns Hopkins Ion Channel Center.
